From ChEMBL document CHEMBL5143681, “Clerodane Diterpenes from Casearia corymbosa as Allosteric GABAA Receptor Modulators” (J Nat Prod, 2022) come the findings set out here.

By EC50 is commonly meant the concentration needed to bring the measured effect to its halfway point.

Activity calls are given as the source filed them. The rule behind the calls is not given here.

Type in all cases: cell-based
The target of assay [1] is T1, GABA-A receptor; alpha-1/beta-2/gamma-2 (Homo sapiens, UniProt P14867+P18507+P47870).
T1 sequence (P14867 whole entry): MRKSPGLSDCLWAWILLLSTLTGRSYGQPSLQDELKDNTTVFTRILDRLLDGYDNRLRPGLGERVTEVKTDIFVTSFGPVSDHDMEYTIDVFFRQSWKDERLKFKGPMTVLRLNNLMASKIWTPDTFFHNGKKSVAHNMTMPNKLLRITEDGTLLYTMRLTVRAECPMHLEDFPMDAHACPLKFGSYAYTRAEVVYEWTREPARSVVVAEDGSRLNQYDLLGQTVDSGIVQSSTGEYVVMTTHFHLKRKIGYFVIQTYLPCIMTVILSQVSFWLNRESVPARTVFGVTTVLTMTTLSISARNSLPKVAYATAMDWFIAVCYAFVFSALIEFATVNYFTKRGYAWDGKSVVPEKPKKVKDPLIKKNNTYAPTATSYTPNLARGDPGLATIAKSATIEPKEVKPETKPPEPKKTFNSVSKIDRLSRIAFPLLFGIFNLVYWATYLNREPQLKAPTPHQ
T1 sequence (P47870 whole entry): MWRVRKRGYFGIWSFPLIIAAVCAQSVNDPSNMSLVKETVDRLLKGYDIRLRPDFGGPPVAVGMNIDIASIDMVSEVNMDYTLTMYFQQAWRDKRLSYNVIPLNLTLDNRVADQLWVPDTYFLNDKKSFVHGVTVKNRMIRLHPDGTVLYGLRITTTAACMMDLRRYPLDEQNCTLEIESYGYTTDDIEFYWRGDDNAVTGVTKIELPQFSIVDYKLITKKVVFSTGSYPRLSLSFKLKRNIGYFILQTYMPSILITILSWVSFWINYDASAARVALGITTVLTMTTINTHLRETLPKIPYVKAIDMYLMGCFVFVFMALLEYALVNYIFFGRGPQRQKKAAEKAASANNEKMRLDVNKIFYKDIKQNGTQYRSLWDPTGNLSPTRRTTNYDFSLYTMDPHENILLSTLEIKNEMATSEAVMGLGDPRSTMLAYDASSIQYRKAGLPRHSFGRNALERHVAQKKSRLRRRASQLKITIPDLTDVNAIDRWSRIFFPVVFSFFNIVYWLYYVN
T1 sequence (P18507 whole entry): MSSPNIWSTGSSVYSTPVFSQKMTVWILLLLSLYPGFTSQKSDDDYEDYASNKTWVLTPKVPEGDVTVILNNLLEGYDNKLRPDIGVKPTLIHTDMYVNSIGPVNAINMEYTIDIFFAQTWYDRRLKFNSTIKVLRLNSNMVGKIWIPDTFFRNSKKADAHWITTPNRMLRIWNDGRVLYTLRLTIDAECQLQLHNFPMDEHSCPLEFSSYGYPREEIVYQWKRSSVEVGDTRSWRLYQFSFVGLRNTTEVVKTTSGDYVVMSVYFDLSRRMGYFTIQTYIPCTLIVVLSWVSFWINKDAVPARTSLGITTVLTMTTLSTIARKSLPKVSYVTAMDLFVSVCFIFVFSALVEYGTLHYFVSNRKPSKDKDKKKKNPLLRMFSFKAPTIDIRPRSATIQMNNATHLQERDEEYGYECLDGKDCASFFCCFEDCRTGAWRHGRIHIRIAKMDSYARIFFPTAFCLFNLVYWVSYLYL
Put plainly: Positive allosteric modulation of GABAA alpha1beta2gamma2 receptor (unknown origin) stably expressed in CHO cells assessed as activation of GABA-induced response in presence of GABA by FLIPR assay.

Assay [2] addresses T2, GABA-A receptor; alpha-1/beta-2/gamma-2 (Homo sapiens) (UniProt P14867+P47870+P18507). Put plainly: Positive allosteric modulation of GABAA alpha1beta2gamma2 receptor (unknown origin) stably expressed in CHO cells assessed as activation of GABA-induced response at 5 uM in presence of flumazenil by FLIPR assay. As to conditions: filed as positive allosteric modulator. In short, it runs like this: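 For the benzodiazepine-site test, α1β2γ2-CHO cells in the FLIPR membrane-potential assay received compound at 5 μM plus flumazenil at 0.001–10 μM, with 2 μM GABA added at 295 s. Activation was the fluorescence change at 270–330 s, normalized to 200 μM GABA. Controls were 2 μM GABA, 200 μM GABA and 0.2% DMSO.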

The target of assay [3] is T2, GABA-A receptor; alpha-1/beta-2/gamma-2 (Homo sapiens). Put plainly: Additive positive allosteric modulation of GABAA alpha1beta2gamma2 receptor (unknown origin) stably expressed in CHO cells assessed as activation of GABA-induced response at 0.5 to 8 uM in presence of diazepam by FLIPR assay. To be noted: filed as positive allosteric modulator, dose 0.5-8 µM. In short, it runs like this: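 α1β2γ2-CHO cells were run in the FLIPR membrane-potential assay. Activation was the fluorescence change at 270–330 s, normalized to 200 μM GABA. Controls were 2 μM GABA, 200 μM GABA and 0.2% DMSO.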

Assay [4] shares this target. Put plainly: Additive positive allosteric modulation of GABAA alpha1beta2gamma2 receptor (unknown origin) stably expressed in CHO cells assessed as activation of GABA-induced response at 0.5 to 8 uM in presence of etazolate by FLIPR assay. As to conditions: filed as positive allosteric modulator, dose 0.5-8 µM. In short, it runs like this:
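In the FLIPR membrane-potential assay on α1β2γ2-CHO cells, compound at 0.5–8.0 μM was tested with etazolate at a fixed concentration (0.78 μM per the methods). 2 μM GABA was added at 295 s. The fluorescence change at 270–330 s was normalized to 200 μM GABA. Controls were 2 μM GABA, 200 μM GABA and 0.2% DMSO.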

Assay [5] has the same target. Put plainly: Positive allosteric modulation of GABAA alpha1beta2gamma2 receptor (unknown origin) stably expressed in CHO cells assessed as activation of GABA-induced response at 10 uM in presence of pregnenolone sulfate by FLIPR assay. As to conditions: filed as positive allosteric modulator. In short, it runs like this: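 Compound was held at 10 μM with pregnenolone sulfate at 0.001–10 μM in the FLIPR membrane-potential assay on α1β2γ2-CHO cells, and 2 μM GABA was added at 295 s. The fluorescence change at 270–330 s was normalized to 200 μM GABA. Controls were 2 μM GABA, 200 μM GABA and 0.2% DMSO.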

The target is the same in assay [6]. Put plainly: Additive positive allosteric modulation of GABAA alpha1beta2gamma2 receptor (unknown origin) stably expressed in CHO cells assessed as activation of GABA-induced response at 0.5 to 4 uM in presence of allopregnanolone by FLIPR assay. As to conditions: filed as positive allosteric modulator, dose 0.5-4 µM, DDE = dose-dependent effect. In short, it runs like this:
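The FLIPR membrane-potential assay used α1β2γ2-CHO cells. Compound was tested at 0.5, 1.0, 2.0 and 4.0 μM together with a fixed 0.25 μM allopregnanolone, and 2 μM GABA was added at 295 s. The fluorescence change at 270–330 s was normalized to 200 μM GABA. Plates included 2 μM GABA, 200 μM GABA and 0.2% DMSO controls.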

For the molecule `C=C/C(C)=C/C[C@]1(C)[C@H](C)C[C@H](OC)[C@]23C(=C[C@@H](OC(C)=O)C[C@@H]12)[C@@H](OC(C)=O)O[C@H]3OC(C)=O`, the EC50 in assay [1] was 1.4 µM. Moreover, the result in assay [2], in assay [3], in assay [4] and in assay [5] was Active. In assay [6], the Activity entry was “Dde”.

Turning to `C=C/C(C)=C/C[C@]1(C)[C@H](C)C[C@H](O)[C@]23C(=C[C@@H](OC(C)=O)C[C@@H]12)[C@@H](OC(C)=O)O[C@H]3OC(C)=O`, the EC50 in assay [1] stood at 0.5 µM.

Turning to `O=C(/C=C/C=C/c1ccc2c(c1)OCO2)N1CCCCC1` [PIPERINE], in assay [1], the EC50 stood at 5.8 µM.

In the case of `C=CCc1ccc(O)c(-c2cc(CC=C)ccc2O)c1` [MAGNOLOL], the EC50 in assay [1] turned out to be 4.8 µM.

In the case of `C=C/C(C)=C/C[C@]1(C)[C@H](C)C[C@H](OC(C)=O)[C@]23C(=C[C@@H](OC(C)=O)C[C@@H]12)[C@@H](OC(C)=O)O[C@H]3OC(C)=O`, the EC50 in assay [1] turned out to be 4.6 µM.

As to `CC1=C2[C@H](/C=C(\C)C(=O)O)CC[C@@H](C)[C@H]2CC1` [VALERENIC ACID], the EC50 in assay [1] came out at 12.6 µM.
